# Reference: ChEMBL document CHEMBL1154716, “Synthesis of some new S-triazine based chalcones and their derivatives as potent antimicrobial agents” (2010)
# Active and inactive are the calls of the source. The calls are words filed in the database; no cut-off is given here.
# Legend:
# Salmonella typhimurium [1] = assay: Antimicrobial activity against Salmonella Typhimurium at 1 umol/disk after 24 hrs by disk diffusion assay; type: functional, organism-based; details: Salmonella enterica subsp. enterica serovar Typhimurium
# In short: (§1)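 Disc diffusion on 4 mm filter discs. Bacteria are grown overnight in LB at 28 C, then adjusted in saline to 1.0 × 10^5 cfu/ml. The suspension is mixed into top agar over peptone agar plates. Plates are incubated 24 h at 28 C, and growth-inhibition zone diameter is measured. Streptomycin and ampicillin controls are applied from a 1 mg/ml stock. Tests are done in duplicate.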
# Bacillus cereus [2] = assay: Antimicrobial activity against Bacillus cereus after 24 hrs by microdilution technique; type: functional
# In short: (§2)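 Broth microdilution in LB medium. Inoculum is 1.0 × 10^4 cfu per well, from a saline-adjusted suspension of 1.0 × 10^5 cfu/ml. Compounds are dissolved in DMSO. Incubated 24 h at 28 C. MIC is the lowest concentration with no visible growth under a binocular microscope. MBC is read by subculture into fresh broth for 72 h, with no growth taken as 99.5% kill. OD is read at 655 nm.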
# Pseudomonas aeruginosa [3] = assay: Antimicrobial activity against Pseudomonas aeruginosa at 10 ug/disk after 24 hrs by disk diffusion assay; type: functional; in short: as §1
# Salmonella typhimurium [4] = assay: Antimicrobial activity against Salmonella Typhimurium at 1 umol/spot after 18 hrs by TLC-bioautographic method; type: functional; details: Salmonella enterica subsp. enterica serovar Typhimurium
# In short: (§3)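 TLC bioautography. Samples are spotted on silica gel TLC plates, then sprayed with bacteria (1.0 × 10^5 cfu/ml) in tryptic soy broth. Plates are incubated 18 h at 37 C and sprayed with 3% aqueous p-iodonitrotetrazolium violet. After a further 3 h, growth is stopped with 70% EtOH. White zones on a pink background are scored as inhibition-zone diameter with standard errors.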
# Staphylococcus aureus [5] = assay: Antimicrobial activity against Staphylococcus aureus at 1 umol/disk after 24 hrs by disk diffusion assay; type: functional; in short: as §1
# Listeria monocytogenes [6] = assay: Antimicrobial activity against Listeria monocytogenes after 24 hrs by microdilution technique; type: functional; in short: as §2
# Staphylococcus aureus [7] = assay: Antimicrobial activity against Staphylococcus aureus after 24 hrs by microdilution technique; type: functional; in short: as §2
# Micrococcus flavus [8] = assay: Antimicrobial activity against Micrococcus flavus after 24 hrs by microdilution technique; type: functional; in short: as §2
# Salmonella typhimurium [9] = assay: Antimicrobial activity against Salmonella Typhimurium after 24 hrs by microdilution technique; type: functional, Salmonella enterica subsp. enterica serovar Typhimurium; details: Salmonella enterica; in short: as §2
# Pseudomonas aeruginosa [10] = assay: Antimicrobial activity against Pseudomonas aeruginosa after 24 hrs by microdilution technique; type: functional; in short: as §2
# Salmonella typhimurium [11] = assay: Antimicrobial activity against Salmonella Typhimurium at 10 ug/disk after 24 hrs by disk diffusion assay; type: functional, organism-based; details: Salmonella enterica subsp. enterica serovar Typhimurium; in short: as §1
# Micrococcus flavus [12] = assay: Antimicrobial activity against Micrococcus flavus at 1 umol/disk after 24 hrs by disk diffusion assay; type: functional; in short: as §1
# Pseudomonas aeruginosa [13] = assay: Antimicrobial activity against Pseudomonas aeruginosa at 1 umol/spot after 18 hrs by TLC-bioautographic method; type: functional; in short: as §3
# Listeria monocytogenes [14] = assay: Antimicrobial activity against Listeria monocytogenes at 1 umol/disk after 24 hrs by disk diffusion assay; type: functional; in short: as §1
# Enterobacter cloacae [15] = assay: Antimicrobial activity against Enterobacter cloacae at 1 umol/spot after 18 hrs by TLC-bioautographic method; type: functional; in short: as §3
# Bacillus cereus [16] = assay: Antimicrobial activity against Bacillus cereus at 1 umol/spot after 18 hrs by TLC-bioautographic method; type: functional; in short: as §3
# Staphylococcus aureus [17] = assay: Antimicrobial activity against Staphylococcus aureus at 1 umol/spot after 18 hrs by TLC-bioautographic method; type: functional; in short: as §3
# Enterobacter cloacae [18] = assay: Antimicrobial activity against Enterobacter cloacae at 1 umol/disk after 24 hrs by disk diffusion assay; type: functional; in short: as §1
# Micrococcus flavus [19] = assay: Antimicrobial activity against Micrococcus flavus at 10 ug/disk after 24 hrs by disk diffusion assay; type: functional; in short: as §1
# Listeria monocytogenes [20] = assay: Antimicrobial activity against Listeria monocytogenes at 10 ug/disk after 24 hrs by disk diffusion assay; type: functional; in short: as §1
# Escherichia coli [21] = assay: Antimicrobial activity against Escherichia coli at 1 umol/disk after 24 hrs by disk diffusion assay; type: functional; in short: as §1
# Listeria monocytogenes [22] = assay: Antimicrobial activity against Listeria monocytogenes at 1 umol/spot after 18 hrs by TLC-bioautographic method; type: functional; in short: as §3
# Pseudomonas aeruginosa [23] = assay: Antimicrobial activity against Pseudomonas aeruginosa at 1 umol/disk after 24 hrs by disk diffusion assay; type: functional; in short: as §1
# Enterobacter cloacae [24] = assay: Antimicrobial activity against Enterobacter cloacae after 24 hrs by microdilution technique; type: functional; in short: as §2
# Bacillus cereus [25] = assay: Antimicrobial activity against Bacillus cereus at 1 umol/disk after 24 hrs by disk diffusion assay; type: functional; in short: as §1
# Micrococcus flavus [26] = assay: Antimicrobial activity against Micrococcus flavus at 1 umol/spot after 18 hrs by TLC-bioautographic method; type: functional; in short: as §3
# Bacillus cereus [27] = assay: Antimicrobial activity against Bacillus cereus at 10 ug/disk after 24 hrs by disk diffusion assay; type: functional; in short: as §1
# Escherichia coli [28] = assay: Antimicrobial activity against Escherichia coli at 1 umol/spot after 18 hrs by TLC-bioautographic method; type: functional; in short: as §3
# Enterobacter cloacae [29] = assay: Antimicrobial activity against Enterobacter cloacae at 10 ug/disk after 24 hrs by disk diffusion assay; type: functional; in short: as §1
# Escherichia coli [30] = assay: Antimicrobial activity against Escherichia coli after 24 hrs by microdilution technique; type: functional; in short: as §2
# Staphylococcus aureus [31] = assay: Antimicrobial activity against Staphylococcus aureus at 10 ug/disk after 24 hrs by disk diffusion assay; type: functional; in short: as §1
# Escherichia coli [32] = assay: Antimicrobial activity against Escherichia coli at 10 ug/disk after 24 hrs by disk diffusion assay; type: functional; in short: as §1
MIC (Bacillus cereus [2]),MIC (Listeria monocytogenes [6]),MIC (Staphylococcus aureus [7]),MIC (Micrococcus flavus [8]),MIC (Salmonella typhimurium [9]),MIC (Pseudomonas aeruginosa [10]),Compound,inhibition zone (IZ) (Salmonella typhimurium [1]),MBC (Bacillus cereus [2]),inhibition zone (IZ) (Pseudomonas aeruginosa [3]),inhibition zone (IZ) (Salmonella typhimurium [4]),inhibition zone (IZ) (Staphylococcus aureus [5]),MBC (Listeria monocytogenes [6]),MBC (Staphylococcus aureus [7]),MBC (Micrococcus flavus [8]),MBC (Salmonella typhimurium [9]),MBC (Pseudomonas aeruginosa [10]),inhibition zone (IZ) (Salmonella typhimurium [11]),inhibition zone (IZ) (Micrococcus flavus [12]),inhibition zone (IZ) (Pseudomonas aeruginosa [13]),inhibition zone (IZ) (Listeria monocytogenes [14]),further results
175 µM,700 µM,350 µM,175 µM,350 µM,350 µM,COc1ccccc1C1CC(c2ccc(Nc3nc(Nc4ccccc4)nc(Nc4ccccc4)n3)cc2)=NN1C(C)=O (stereo not given),inactive,350 µM,inactive,inactive,inactive,700 µM,700 µM,350 µM,700 µM,700 µM,inactive,inactive,inactive,inactive,inhibition zone (IZ) (Enterobacter cloacae [15]): 0.08 millimeter; inhibition zone (IZ) (Bacillus cereus [16]): inactive; inhibition zone (IZ) (Staphylococcus aureus [17]): inactive; inhibition zone (IZ) (Enterobacter cloacae [18]): inactive; inhibition zone (IZ) (Micrococcus flavus [19]): inactive; inhibition zone (IZ) (Listeria monocytogenes [20]): inactive; inhibition zone (IZ) (Escherichia coli [21]): inactive; inhibition zone (IZ) (Listeria monocytogenes [22]): 0.08 millimeter; inhibition zone (IZ) (Pseudomonas aeruginosa [23]): inactive; MBC (Enterobacter cloacae [24]): 350 µM; MIC (Enterobacter cloacae [24]): 175 µM; inhibition zone (IZ) (Bacillus cereus [25]): inactive; inhibition zone (IZ) (Micrococcus flavus [26]): inactive; inhibition zone (IZ) (Bacillus cereus [27]): inactive; inhibition zone (IZ) (Escherichia coli [28]): inactive; inhibition zone (IZ) (Enterobacter cloacae [29]): inactive; MBC (Escherichia coli [30]): 700 µM; MIC (Escherichia coli [30]): 350 µM; inhibition zone (IZ) (Staphylococcus aureus [31]): inactive; inhibition zone (IZ) (Escherichia coli [32]): inactive
90.5 µM,724 µM,90.5 µM,90.5 µM,181 µM,181 µM,COc1ccccc1-c1cc(-c2ccc(Nc3nc(Nc4ccccc4)nc(Nc4ccccc4)n3)cc2)nc(N)n1,inactive,181 µM,inactive,inactive,inactive,724 µM,181 µM,181 µM,362 µM,362 µM,inactive,0.03 millimeter,inactive,inactive,inhibition zone (IZ) (Enterobacter cloacae [15]): inactive; inhibition zone (IZ) (Bacillus cereus [16]): inactive; inhibition zone (IZ) (Staphylococcus aureus [17]): 0.03 millimeter; inhibition zone (IZ) (Enterobacter cloacae [18]): inactive; zone of inhibition at 10 µg/disc (Micrococcus flavus [19]; read-out: IZ): 6 mm; inhibition zone (IZ) (Listeria monocytogenes [20]): inactive; inhibition zone (IZ) (Escherichia coli [21]): inactive; inhibition zone (IZ) (Listeria monocytogenes [22]): 0.09 millimeter; inhibition zone (IZ) (Pseudomonas aeruginosa [23]): inactive; MBC (Enterobacter cloacae [24]): 362 µM; MIC (Enterobacter cloacae [24]): 181 µM; inhibition zone (IZ) (Bacillus cereus [25]): inactive; inhibition zone (IZ) (Micrococcus flavus [26]): 0.06 millimeter; inhibition zone (IZ) (Bacillus cereus [27]): inactive; inhibition zone (IZ) (Escherichia coli [28]): inactive; inhibition zone (IZ) (Enterobacter cloacae [29]): inactive; MBC (Escherichia coli [30]): 362 µM; MIC (Escherichia coli [30]): 181 µM; inhibition zone (IZ) (Staphylococcus aureus [31]): inactive; inhibition zone (IZ) (Escherichia coli [32]): inactive
